Compound activity: PubChem BioAssay, Broad Institute
Only some compounds are listed: those with a hit (about 0.95% of all), similar ones and a draw of the others.
PvdQ inh: P. aeruginosa PvdQ acylase inhibitors, primary screen, biochemical, fluorescence, plate reader and imaging, single point; 0.063% of 340,000 active; purified PvdQ acylase; inhibition, % at 10 µM; in the data active means inhibition above about 30%, passing the limit was not always enough;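 further: 0% = vehicle neutral wells and 100% = reference inhibitor wells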
miR122 inh: miR-122 Renilla sensor signal increase in Huh7, primary screen, miR-122 inhibitor project, cell-based, single point, plate reader. Huh7 miR-122 Renilla luciferase sensor, 48 h; neutral wells = 0, positive control = 100. activation (reporter increase), % at 12.5 µM. 0.3% of 340,000 active. AID 602342, 2012;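 active means mean replicate activation score at least 90 and every replicate individually at or above 90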;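 further: higher luciferase means less miR-122 activity so hits act as miR-122 inhibitors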
CAL PDZ FP-1: CAL PDZ peptide-binding inhibitors, primary screen, biochemical, fluorescence polarization, Cer-tagged CAL PDZ, HTS | Golgi-associated PDZ and coiled-coil motif-containing protein (Homo sapiens), Q9HD26 | purified CAL PDZ, TMR-peptide fluorescence polarization, 1 h | inhibition, % at 20 µM | 0.02% of 330,000 active | AID 504414, 2011;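 active means highest replicate inhibition of at least 40%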;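 further: plate controls were DMSO neutral control wells for no effect and unlabeled competitor peptide control wells for full effect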
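Test system: tagged CAL PDZ domain / Buffer or medium: sodium phosphate/NaCl buffer pH 7.4 with TCEP, IgG, Thesit / Reagent: TMR-labelled reporter peptide T*-PRC34 bound in PDZ groove / Compound dosing: single point, 20 µM / Schedule: 1 h incubation at room temperature before polarization reading / Technique: fluorescence polarization (mP) / Benchmarks: unlabelled peptide, DMSO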
CAL PDZ FP-2: untagged CAL PDZ binding inhibitors, primary screen, biochemical, fluorescence polarization, HTS; purified CAL PDZ, TMR-peptide fluorescence polarization, 1 h; inhibition, % at 24.9 µM; 0.92% of 300,000 active; AID 602252, 2012;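 active means mean inhibition of at least 30% with at least half of replicates also reaching 30%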;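 further: 0% = DMSO neutral control and 100% = excess unlabeled competitor peptide PRC23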
* hit, by the source's call; ! = not confirmed by another sample; [ ] = another dose, or the depositor's remark.

What do the screens show for `COC(=O)c1ccccc1NC(=O)c1cccc(COc2ccccc2Cl)c1`?
PvdQ inh: -10.8; miR122 inh: 8.3; CAL PDZ FP-1: -1.8; CAL PDZ FP-2: 1.6

How did COc1ccccc1N1CN(S(=O)(=O)c2ccc(C)cc2)c2nc3ccccc3nc21 do in these assays?
PvdQ inh: -17.0; miR122 inh: -22.9; CAL PDZ FP-1: -0.2; CAL PDZ FP-2: 110.0*

What do the screens show for `O=C(NCC1(c2ccccc2)CCCC1)C(=O)NCC1(c2ccccc2)CCCC1`?
PvdQ inh: -14.8; miR122 inh: 6.7; CAL PDZ FP-1: -0.1; CAL PDZ FP-2: -4.8

How did C[C@H](CO)N1C[C@H](C)[C@@H](CN(C)Cc2cncnc2)Oc2cc(C3=CCCCC3)ccc2S1(=O)=O do in these assays?
miR122 inh: 40.8[16.7 µM]

What do the screens show for `Cc1ccc(-c2nnc(Nc3ccc4c(c3)OCO4)c3ccccc23)cc1S(N)(=O)=O`?
PvdQ inh: -10.8; miR122 inh: 179.9*; CAL PDZ FP-1: 0.6

What do the screens show for `O=[N+]([O-])c1ncccc1OCc1ccccc1Br`?
PvdQ inh: -16.8; miR122 inh: 1.4; CAL PDZ FP-1: -2.2; CAL PDZ FP-2: -2.6

What do the screens show for `COc1cccc2cc(-c3nc4ccccc4[nH]3)c(=O)oc12`?
PvdQ inh: -12.5; CAL PDZ FP-1: -0.9; CAL PDZ FP-2: 1.5

How did COc1ccc(C(=O)Nc2cc(-c3nn4c(C)nnc4s3)ccc2C)cc1 do in these assays?
PvdQ inh: -14.5; miR122 inh: -2.6; CAL PDZ FP-1: -1.5

How did COc1ccc(S(=O)(=O)N2CCC[C@H]2C(=O)NCc2ccc(Cl)cc2)cc1 do in these assays?
PvdQ inh: -11.1; miR122 inh: -3.9; CAL PDZ FP-1: 0.1; CAL PDZ FP-2: 71.2*

What do the screens show for `Cc1ccc(C(=O)NCCc2ccccc2)cc1N1CCCC1=O`?
PvdQ inh: -13.5; miR122 inh: -2.5; CAL PDZ FP-1: -2.4; CAL PDZ FP-2: -0.9

How did O=C1c2ccccc2C(=O)N1CC(O)COc1ccc(Cl)cc1 (stereo not given) do in these assays?
PvdQ inh: -9.4; miR122 inh: -7.8; CAL PDZ FP-1: -0.4; CAL PDZ FP-2: 4.9

Results for Cc1ccc(S(=O)(=O)Nc2ccc3nc(N)sc3c2)cc1 ?
PvdQ inh: -9.0; miR122 inh: 268.3*; CAL PDZ FP-1: -2.7; CAL PDZ FP-2: 8.9

What do the screens show for `COc1ccc(OC)c(NC(=O)NC2(C(F)(F)F)Oc3ccccc3O2)c1`?
PvdQ inh: -7.5; miR122 inh: 1.6; CAL PDZ FP-1: -1.5; CAL PDZ FP-2: -3.0

How did Cc1ccc(C2CC(c3cccs3)=NN2S(=O)(=O)c2ccc(C)cc2)cc1 (stereo not given) do in these assays?
PvdQ inh: -12.6; miR122 inh: 98.1*; CAL PDZ FP-1: -2.5; CAL PDZ FP-2: -3.6

How did C=CCN(CC=C)S(=O)(=O)c1ccc2nc(NC(=O)C(C)C)sc2c1 do in these assays?
PvdQ inh: -13.2; miR122 inh: 122.5*; CAL PDZ FP-1: -0.6; CAL PDZ FP-2: 1.4

What do the screens show for `CCCNC(=O)Nc1ccc2c(c1)C(=O)N(C)C[C@@H](OC)[C@@H](C)CN(C(=O)CC)[C@@H](C)CO2`?
miR122 inh: 10.9[16.7 µM]

What do the screens show for `Cc1cc(C)c(C)c(S(=O)(=O)NCc2ccc(C(=O)N3CCCC3)cc2)c1C`?
PvdQ inh: -8.2; miR122 inh: -3.4; CAL PDZ FP-1: -0.9; CAL PDZ FP-2: 4.1

Results for O=C1NC[C@H](Cc2ccccc2)N(CC2CCN(CCC3CCCC3)CC2)C1=O ?
PvdQ inh: 7.9; miR122 inh: -4.5; CAL PDZ FP-1: 1.1; CAL PDZ FP-2: -0.4

Results for Cc1ccc(-c2cc(-c3c(C)nn(C)c(=O)c3N)[nH]n2)cc1 ?
PvdQ inh: -15.3; miR122 inh: -7.2; CAL PDZ FP-1: 0.2; CAL PDZ FP-2: 41.5*

Results for CN(C)/N=C/C=C1\CC/C(=C\c2ccc(Br)cc2)C1=O ?
PvdQ inh: -12.6; miR122 inh: 3.3; CAL PDZ FP-1: -0.6; CAL PDZ FP-2: 48.7*

How did O=C(O)CNC(=O)C1(N2C(=O)c3ccccc3C2=O)CCCC1 do in these assays?
PvdQ inh: -14.1; miR122 inh: 100.1*; CAL PDZ FP-1: 0.4; CAL PDZ FP-2: -2.8

What do the screens show for `O=C(Nc1ccc(S(=O)(=O)NCCc2ccccc2)cc1)c1ccc(Br)o1`?
PvdQ inh: 2.4; miR122 inh: 200.9*; CAL PDZ FP-1: -3.2; CAL PDZ FP-2: -0.9

What do the screens show for `O=C(c1ccc(NC2=NC3CS(=O)(=O)CC3S2)cc1)N1CCN(c2ccccc2)CC1` (stereo not given)?
PvdQ inh: -15.1; CAL PDZ FP-1: -1.0; CAL PDZ FP-2: 2.5

What do the screens show for `NS(=O)(=O)c1ccc(NC(=S)NC(=O)c2ccc(Br)o2)cc1`?
PvdQ inh: 3.8; miR122 inh: 1.6; CAL PDZ FP-1: -3.3; CAL PDZ FP-2: -21.1

Results for CCOc1ccccc1N(CC(=O)Nc1cccnc1)S(C)(=O)=O ?
PvdQ inh: -8.5; miR122 inh: 9.4; CAL PDZ FP-1: -0.2; CAL PDZ FP-2: 1.2

What do the screens show for `N[C@@H](Cc1cc(I)c(Oc2ccc(O)c(I)c2)c(I)c1)C(=O)O`?
PvdQ inh: -5.5; miR122 inh: 93.2*!; CAL PDZ FP-1: 0.8; CAL PDZ FP-2: -2.8

How did Cc1ccc(S(=O)(=O)Nc2ccc3c(c2)CC(=O)N([C@H](C)CO)C[C@@H](C)[C@H](CN(C)S(=O)(=O)c2ccc(Cl)cc2)O3)cc1 do in these assays?
miR122 inh: -2.0[16.7 µM]

What do the screens show for `CCOC(=O)c1ccc(N2C(=O)C(C)=C(C)C2=O)cc1`?
PvdQ inh: 37.6*; miR122 inh: 2.2; CAL PDZ FP-1: 0.8; CAL PDZ FP-2: -1.5

Results for Cc1ccc(S(=O)(=O)NC(=O)Nc2ccc(N(C)C)cc2)cc1 ?
PvdQ inh: 8.3; miR122 inh: -2.0; CAL PDZ FP-1: 0.5; CAL PDZ FP-2: 3.4

How did Cc1ccc(C)c(NC(=O)CSc2c(C)n[nH]c2C)c1 do in these assays?
PvdQ inh: -17.3; miR122 inh: -5.9; CAL PDZ FP-1: 15.7; CAL PDZ FP-2: 61.3*

How did COc1ccc(-c2nn(CCC#N)cc2/C=N/O)cc1 do in these assays?
PvdQ inh: 4.6; CAL PDZ FP-1: 0.2; CAL PDZ FP-2: -1.5

What do the screens show for `Cc1cc(C(=O)CSc2nnnn2C)c(C)n1CCc1ccc(F)cc1`?
PvdQ inh: -15.9; miR122 inh: 1.6; CAL PDZ FP-1: -1.7; CAL PDZ FP-2: 39.4*

What do the screens show for `Cc1nc2ccccn2c1-c1ccnc(=S)[nH]1`?
PvdQ inh: -13.3; CAL PDZ FP-1: -0.8; CAL PDZ FP-2: active

What do the screens show for `O=C(CNC(=O)c1ccccc1Cl)N/N=C/c1ccc2c(c1)OCO2`?
PvdQ inh: 8.8; CAL PDZ FP-1: -2.0; CAL PDZ FP-2: 95.9*

What do the screens show for `O=C(c1ccc(Br)o1)N1CCN(c2ccc3nnc(-c4ccccc4)n3n2)CC1`?
PvdQ inh: -3.0; miR122 inh: -13.4; CAL PDZ FP-1: -5.4

What do the screens show for `CCCCNC(=O)CNC(=O)c1nn(-c2ccc(OC)c(Cl)c2)c(=O)c2ccccc12`?
PvdQ inh: 4.3; CAL PDZ FP-1: 0.5; CAL PDZ FP-2: 3.5
